Only some compounds are listed: those with a hit (about 3.8% of all), similar ones and a draw of the others.
KCNK3 inh = human KCNK3 channel inhibition, primary screen; 0.84% of 340,000 active; CHO-KCNK3 thallium flux, FluxOR fluorescence; active compounds read low; B-score at 10 µM;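 active means B-score under library mean minus 4 SD, starting fluorescence ratio at most library mean plus 5 SD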;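 further: more negative B-score means stronger inhibition of thallium flux through KCNK3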
Target sequence (O14649 whole entry, looked up): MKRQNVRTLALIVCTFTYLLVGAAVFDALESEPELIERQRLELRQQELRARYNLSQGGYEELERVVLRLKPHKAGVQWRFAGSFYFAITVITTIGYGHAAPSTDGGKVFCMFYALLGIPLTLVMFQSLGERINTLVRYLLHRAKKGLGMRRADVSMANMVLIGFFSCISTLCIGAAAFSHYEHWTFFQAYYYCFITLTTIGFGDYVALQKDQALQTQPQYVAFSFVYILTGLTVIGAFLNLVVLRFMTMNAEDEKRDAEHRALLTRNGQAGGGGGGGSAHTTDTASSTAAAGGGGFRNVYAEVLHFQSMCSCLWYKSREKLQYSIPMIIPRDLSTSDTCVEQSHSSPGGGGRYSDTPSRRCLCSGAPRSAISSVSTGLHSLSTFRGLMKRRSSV
KCNQ1 pot = human KCNQ1 channel potentiation or activation | P51787 | CHO-K1 KCNQ1, thallium flux FluxOR fluorescence; active compounds read high | B-score at 10 µM | 0.35% of 310,000 active | AID 2648;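 active means fluorescence ratio B-score, a plate-corrected score, at least three library SD, with initial intensity B-score within 5 SD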
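Material: CHO-K1 cells stably expressing KCNQ1. Medium: assay buffer for compound exposure, DMSO matched across wells. Reagent: K+/Tl+ depolarizing stimulus. Compound dosing: single-concentration screen. Times: 37 °C overnight plating, 90-min dark dye load, 20-min compound pretreatment. Technique: FluxOR Tl+ flux fluorescence.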
hERG protect = compounds protecting human hERG from proarrhythmic drug block | CHO-hERG, FluxOR thallium flux, dofetilide IC70 present | 0.51% of 310,000 active | activation (rescue from dofetilide block), less the hit threshold, % at 10 µM | Q12809 | AID 1511;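 active means activation above the mean of controls blocked by dofetilide plus 5 SD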;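 further: thallium influx through hERG after potassium depolarization seen as dye fluorescence rise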
KCNK9 block = inhibitors of human KCNK9 two-pore domain potassium channel. 1.2% of 310,000 active. B-score at 10 µM. AID 488922. HEK293 KCNK9, FluxOR thallium flux fluorescence; active compounds read low. Q9NPC2;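 active means ratio B-score over 3 SD below the library mean, with starting fluorescence within 5 SD of its mean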;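 further: negative B-score means less thallium flux so channel inhibition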
Target sequence (Q9NPC2 whole entry, looked up, the tested form may be a part): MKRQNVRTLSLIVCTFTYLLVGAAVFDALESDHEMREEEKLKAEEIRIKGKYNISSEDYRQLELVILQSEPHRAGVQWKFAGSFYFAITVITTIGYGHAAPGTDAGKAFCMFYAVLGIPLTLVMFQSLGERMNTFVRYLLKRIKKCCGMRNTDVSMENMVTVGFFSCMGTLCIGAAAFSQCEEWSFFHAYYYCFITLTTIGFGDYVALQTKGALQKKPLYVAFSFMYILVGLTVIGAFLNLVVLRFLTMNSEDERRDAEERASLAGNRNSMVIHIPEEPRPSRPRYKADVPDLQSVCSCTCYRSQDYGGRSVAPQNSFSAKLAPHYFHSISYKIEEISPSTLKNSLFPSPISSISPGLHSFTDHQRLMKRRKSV
KCNQ1 block = inhibitors of human KCNQ1 potassium channel. CHO-K1 KCNQ1, FluxOR thallium flux fluorescence; active compounds read high. B-score at 10 µM. 1.3% of 310,000 active;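 active means compounds whose thallium flux B-score, printed positive for inhibition, exceeds three library SD while starting fluorescence stays within three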;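 further: channel opened by potassium depolarization with thallium stimulus after 20 min compound exposure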
Kir21 block = inhibitors of mouse Kir2.1 inward-rectifier potassium channel | 0.85% of 310,000 active | P35561 | HEK293-Kir2.1, FluxOR thallium flux fluorescence; active compounds read low | B-score at 10 µM | AID 1672;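 active means fluorescence ratio B-score at or below minus 3 SD of library scores, with starting-brightness B-score within 2 SD, cut at about -4.2 in these data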;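 further: channel flux triggered by added potassium and thallium sulfate stimulus; B-score of peak minus minimum fluorescence over baseline after thallium stimulus; more negative B-score means stronger Kir2.1 block with less thallium influx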
KCNK9 block conf = confirmation of human KCNK9 potassium channel inhibitors; inhibition, % at 10 µM; AID 492992; shares compounds with KCNK9 block; 43% of 4,900 active; HEK293 KCNK9 cells, FluxOR thallium flux fluorescence;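 active means thallium signal inhibited by more than 5 SD of the compound-free buffer control wells, on both duplicate plates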;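 further: 0% = assay buffer control wells without compound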
Kir2-1 spec = tests whether KCNK9 modulators also affect mouse Kir2.1; shares compounds with KCNK9 block; Kir2.1 cells, FluxOR thallium flux fluorescence; inhibition, % at 10 µM; 4% of 4,900 active; AID 492993;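 active means thallium signal drop more than 5 SD beyond the mean of the no-compound control wells, seen in both duplicate plates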;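 further: signal is fluorescence rise after thallium addition divided by baseline fluorescence; plate controls were assay buffer only for no effect and full block by chlorpromazine control for full effect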
KCNK9 uninduced = second check of KCNK9 modulator effects in non-induced HEK293 cells; FluxOR thallium flux; 40% of 4,900 active; inhibition, % at 10 µM; AID 492997; shares compounds with KCNK9 block;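 active means thallium signal drop beyond 5 SD of the untreated control mean, on both duplicate plates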;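 further: plate controls were buffer only IC0 wells for no effect and SID17386958 at its maximal inhibitory level for full effect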
KCNK3 inh conf = confirmation of human KCNK3 two-pore domain potassium channel inhibitors | shares compounds with KCNK3 inh | CHO-KCNK3 thallium flux, FluxOR fluorescence; 0% buffer, 100% carvedilol maximal block | ratio percent of control, % at 10 µM | 99% of 2,400 active;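 active means ratio percent of control, averaged over triplicates, above buffer control mean plus 5 SD, cut at about 64% in these data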;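 further: ratio is the fluorescence rise from min to max over baseline after thallium stimulus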
KCNK3 uninduced = KCNK3 inhibitor counter-screen hit in non-induced cells | shares compounds with KCNK3 inh | non-induced KCNK3 parental cells, FluxOR thallium flux; active compounds read low | thallium flux ratio (lower = more inhibition) at 10 µM | 40% of 2,400 active | AID 651747;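 active means thallium flux ratio, averaged over three wells, more than 5 SD below the buffer control mean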;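 further: host cells are CHO cells without KCNK3 induction; ratio is peak minus trough fluorescence over baseline then normalized to buffer controls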
Active calls of the source: *; i = inactive; · = no result shown; ! = not active in a repeat.

SMILES | KCNK3 inh | KCNQ1 pot | hERG protect | KCNK9 block | KCNQ1 block | Kir21 block | KCNK9 block conf | Kir2-1 spec | KCNK9 uninduced | KCNK3 inh conf | KCNK3 uninduced
O=C(Nc1cccc(NC(=O)c2c(F)cccc2F)n1)c1c(F)cccc1F | -10.9* | 8* | -13.4 | -11* | i | 0.54 | 50.0%* | i | 30.0%* | 101.0* | i
CCCCNC(=S)N/N=C/C1=CCC2CC1C2(C)C (centres undefined) | i | i | 4.2 | i | i | -1.24 | i | i | i | · | ·
COc1cccc(OCC(=O)N(C)Cc2nc(-c3cccc(C)c3)no2)c1 | i | i | -4.2 | i | i | -0.16 | i | i | i | · | ·
Cc1ccc(CN2CCCN(Cc3cc(C)ccc3C)S2(=O)=O)cc1 | -9.75* | i | -7.7 | -15.5* | i | -2.09 | 62.5%* | i | 37.0%* | 0.0 | i
CN(C)CC[C@@H](c1ccc(Cl)cc1)c1ccccn1 | i | i | -8.1 | i | i | -2.83 | · | · | · | · | ·
CC(Oc1ccc(-c2ccccc2)c(F)c1)c1ccn(S(=O)(=O)c2ccc(F)cc2)n1 (centres undefined) | -11.8* | i | -14.2 | -10.3* | i | -0.19 | 57.0%* | i | 41.5%* | 105.7* | i
CCCN(C(=O)C1CCN(S(=O)(=O)c2ccc(OC)c(OC)c2)CC1)C1CCS(=O)(=O)C1 (centres undefined) | i | i | -14.2 | i | i | 0.61 | · | · | · | · | ·
Cc1c(C(=O)N(C)Cc2cccc(F)c2)oc2c(Cl)cccc12 | -10.7* | i | -10.3 | -13.9* | i | -3.15 | 47.0%* | i | 49.0%* | 104.0* | i
O=C(c1ccc(COc2ccccc2Cl)o1)N1CCN(Cc2ccc3c(c2)OCO3)CC1 | -10.5*! | i | -11.8 | -11.7* | i | -0.63 | 47.0%* | i | 25.0%* | 123.3* | i
O=C(COC(=O)/C=C/c1ccco1)NCCN1C(=O)CSC1=O | i | · | · | · | · | · | · | · | · | · | ·
O=C(NCCN1CCOCC1)c1cccc(S(=O)(=O)NCc2ccccc2)c1 | i | i | -6.5 | i | i | 0.21 | · | · | · | · | ·
O=C(c1ccccc1NS(=O)(=O)c1cccc([N+](=O)[O-])c1)N1CCCC1 | i | i | -11.9 | i | i | -0.29 | · | · | · | · | ·
Cc1c(C)c2ccc(OC(C)C(=O)NCCCN3CCOCC3)c(C)c2oc1=O (centres undefined) | i | i | -4.2 | i | i | 0.77 | · | · | · | · | ·
O=C(CC(c1ccc(F)cc1)c1ccco1)Nc1nccs1 (centres undefined) | -10.7* | i | -7.4 | -8.12* | i | 0.22 | 32.0%* | i | 33.5%* | 110.3* | 0.157*
COc1ccccc1OCC(=O)Nc1cccc(-c2nc3ccccc3o2)c1 | i | i | -3.5 | -11.6* | i | -0.9 | 45.0%* | i | i | 113.7* | i
O=S1(=O)C=C(Oc2ccc(F)cc2)c2ccccc21 | i | i | -6.9 | i | i | 0.38 | · | · | · | · | ·
CC(C)(C)n1nnnc1C(c1cccs1)N(Cc1ccccc1)Cc1ccco1 (centres undefined) | -11.8* | i | -18.0 | -18.7* | 9* | -0.81 | 66.0%* | i | 46.5%* | 112.7* | 0.149*
Cc1cccc(Sc2c(C=O)c3ccccc3n2C)c1 | -10.2* | i | -6.1 | i | i | -0.87 | · | · | · | 110.3* | 0.136*
COc1cc2nc(SCc3c(C)noc3C)n(CCC3=CCCCC3)c(=O)c2cc1OC | -10.3* | i | -6.0 | -14* | i | 0.25 | 28.5%* | 32.0%* | 31.5%* | 125.3* | 0.14*
CC(C)(C)n1nnnc1C(c1cccs1)N1CCCC2(CCCCC2)C1 (centres undefined) | -9.13* | i | -5.2 | -17.1* | i | 2.37 | 40.0%* | i | 39.5%* | 125.3* | 0.13*
c1cncc(-c2nc(NCc3ccco3)c3ccccc3n2)c1 | i | i | -15.7 | i | i | 2.3 | · | · | · | · | ·
O=c1c2ccccc2nc(SCc2ccccc2)n1Cc1ccco1 | -10.9* | i | -12.3 | -11.8* | i | -0.78 | 61.5%* | i | 43.0%* | 104.0* | i
Cn1nc(-c2ccccc2)c(-c2nc(-c3cccc(Cl)c3)no2)c1Cl | -8.83* | i | -9.8 | -9.55* | i | -0.86 | 33.0%* | i | 29.5%* | 103.0* | i
COc1cccc(/C=N/NC(=O)CN(C)S(=O)(=O)c2ccccc2)c1OC | i | · | · | · | · | · | · | · | · | · | ·
CSC(=NC#N)N1CCN(C(c2ccccc2)c2ccccc2)CC1 | i | i | -14.0 | -9.79* | i | -0.78 | 39.0%* | i | 35.0%* | 122.7* | i
SMILES | KCNK3 inh | KCNQ1 pot | hERG protect | KCNK9 block | KCNQ1 block | Kir21 block | KCNK9 block conf | Kir2-1 spec | KCNK9 uninduced | KCNK3 inh conf | KCNK3 uninduced
Cc1ccc(S(=O)(=O)N(C)C)cc1NC(=O)CSc1nnnn1-c1ccc(O)cc1 | -9.8* | i | -14.6 | -14* | i | -0.2 | 41.5%* | i | 25.5%* | 106.3* | i
Cc1cc(C(=O)N/N=C/c2cc(N=Nc3ccccc3)ccc2O)n[nH]1 | i | i | -13.3 | i | i | -0.02 | · | · | · | · | ·
CCCCOc1ccc2c(C)cc(=O)oc2c1OCCCC | -9.4* | i | -12.0 | -25.2* | 7* | 0.71 | 76.0%* | i | 36.5%* | 118.7* | 0.135*
COc1cccc(CNC(=O)CCNS(=O)(=O)c2ccc(C)cc2)c1 | i | i | -4.6 | i | i | -0.08 | · | · | · | · | ·
O=C(C1CC1)N(Cc1ccco1)c1nc(-c2ccccc2)cs1 | -9.55* | i | -10.2 | -11.8* | i | -1.3 | 30.5%* | i | 49.0%* | 109.3* | i
O=C(CC(Cc1ccccc1)c1ccco1)NC1CCCCC1 (centres undefined) | i | i | -6.6 | i | i | -2.7 | · | · | · | · | ·
O=C(NCc1ccccc1)C1=C[C@H](c2ccc(Br)cc2)C[C@H](OCc2ccc(CO)cc2)O1 | i | i | -10.8 | i | i | 0.01 | i | i | i | · | ·

Compound activity (PubChem BioAssay)
